Measured values reported in ChEMBL document CHEMBL4261608, “Design, synthesis and anti-mycobacterial activity evaluation of benzofuran-isatin hybrids” (Eur J Med Chem, 2018).
Converted amounts (≈) assume the structure as drawn.

What was measured:
[1] = Selectivity index, ratio of CC50 for African green monkey Vero cells to MIC for Mycobacterium tuberculosis H37Rv; format: toxicity; conditions: read-out: Selectivity Index
Method in brief: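 SI calculated as CC50/MIC against H37Rv. Viability read by MTT, CC50 by Bliss analysis. MIC comes from the 7-day visual broth test.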

[2] = Cytotoxicity against African green monkey Vero cells after 72 hrs by MTT assay; format: cell-based; conditions: chlorocebus sabaeus
[3] = tested on: Mycobacterium tuberculosis; test: Antimycobacterial activity against Mycobacterium tuberculosis H37Rv incubated for 7 days by rapid direct susceptibility test; format: functional; conditions: 168 h
Method in brief: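 Two-fold dilutions of compound mixed with MTB suspension holding 4×10^-3 mg cells (H37Rv, or MDR strain resistant to ethambutol, INH and RIF) in 48-well plates. Incubation at 37 °C in a wet box. Cells in each well observed by continuous visual high-magnification system, re-read 7 days later. MIC taken as lowest concentration inhibiting visible growth.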

[4] = Tmax in ICR mouse at 25 mg/kg, po administered as single dose; format: ADME, organism-based; conditions: in vivo
Method in brief: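 SPF female ICR mice (20-25 g), 3 per group, given a single oral dose of 25 mg/kg as a suspension in 0.5% CMC. Blood drawn from the jugular vein at 0.25, 0.5, 1, 2, 4, 6, 8 and 24 h post-dose. AUC(0-inf), t1/2, Cmax and Tmax derived directly from the concentration-time data.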

Compound	selectivity ratio [1]	CC50 at 72 h [2] [µM]	MIC [3] [µg/mL]	Tmax [4] [h]
CO[C@H]1/C=C/O[C@@]2(C)Oc3c(C)c(O)c4c(O)c(c(/C=N/N5CCN(C)CC5)c(O)c4c3C2=O)NC(=O)/C(C)=C\C=C\[C@H](C)[C@H](O)[C@@H](C)[C@@H](O)[C@@H](C)[C@H](OC(C)=O)[C@@H]1C [RIFAMPIN]	1024	512		
NNC(=O)c1ccncc1 [ISONIAZID]	4096	256	0.06 (≈ 0.438 µM)	
CCOC(=O)c1c(-c2ccc(O)cc2)oc2ccc(O)c(CN3CCCCC3)c12				3.46
CCOC(=O)c1c(-c2ccc(OC)cc2)oc2ccc(OCc3cn(CCN4C(=O)/C(=N/NC(N)=S)c5cc(OC)ccc54)nn3)cc12				1.24
